Data set [1] in a line: Solubility of compound in water. Type of data set: physicochemical. The note with it: buffer.
Data set [2] concerns the target 5-hydroxytryptamine receptor 2A (Homo sapiens, UniProt P28223). Nature of the data set: Displacement of [3H]ketanserin from human 5HT2A receptor expressed in CHOK1 cells incubated for 1 hr by liquid scintillation counter method. It is filed as cell-based. The note with it: for pKi: read-out: Ki.
The target of data set [3] is T1, 5-hydroxytryptamine receptor 1A (Homo sapiens, UniProt P08908).
T1 sequence (P08908 whole entry): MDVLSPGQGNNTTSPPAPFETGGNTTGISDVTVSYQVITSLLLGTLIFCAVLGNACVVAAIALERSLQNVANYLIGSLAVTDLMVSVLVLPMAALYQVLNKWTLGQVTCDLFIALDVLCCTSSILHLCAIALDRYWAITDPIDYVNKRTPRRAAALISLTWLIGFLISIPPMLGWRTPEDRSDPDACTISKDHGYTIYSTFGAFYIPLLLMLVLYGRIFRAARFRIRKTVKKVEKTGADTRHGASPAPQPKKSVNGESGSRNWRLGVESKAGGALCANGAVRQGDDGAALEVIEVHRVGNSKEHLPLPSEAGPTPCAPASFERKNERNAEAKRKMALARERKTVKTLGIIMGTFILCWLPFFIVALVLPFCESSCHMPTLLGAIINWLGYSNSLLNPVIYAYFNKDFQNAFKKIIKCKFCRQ
Nature of the data set: Displacement of [3H]-8-OH-DPAT from human 5HT1A receptor expressed in HEK293 cells incubated for 1 hr by liquid scintillation counter method. Type of data set: cell-based. As to conditions: for pKi: read-out: Ki; for Ki: hek293. A digest of the protocol: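 HEK293 cells stably expressing human 5-HT1AR; membranes in 50 mM Tris–HCl, 0.1 mM EDTA, 4 mM MgCl2, 10 μM pargyline, 0.1% ascorbate; incubated 1 h at room temperature, then filtered. Nonspecific binding defined with 10 μM 5-HT.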
(In a radioligand displacement assay an active substance lowers the binding of a labelled ligand.)

Data set [4] in a line: in vitro. The note with it: rat.

pKi: −log10 of the molar value.

As a reminder, the pKi is the negative decadic logarithm of the Ki, by convention in mol/L. As usually defined, the microsomal CLint is a measure of how fast metabolising enzymes remove a compound, apart from limits set by blood flow. High values mean faster metabolism, low ones greater metabolic stability.

Chain of 5-hydroxytryptamine receptor 2A (P28223 whole entry): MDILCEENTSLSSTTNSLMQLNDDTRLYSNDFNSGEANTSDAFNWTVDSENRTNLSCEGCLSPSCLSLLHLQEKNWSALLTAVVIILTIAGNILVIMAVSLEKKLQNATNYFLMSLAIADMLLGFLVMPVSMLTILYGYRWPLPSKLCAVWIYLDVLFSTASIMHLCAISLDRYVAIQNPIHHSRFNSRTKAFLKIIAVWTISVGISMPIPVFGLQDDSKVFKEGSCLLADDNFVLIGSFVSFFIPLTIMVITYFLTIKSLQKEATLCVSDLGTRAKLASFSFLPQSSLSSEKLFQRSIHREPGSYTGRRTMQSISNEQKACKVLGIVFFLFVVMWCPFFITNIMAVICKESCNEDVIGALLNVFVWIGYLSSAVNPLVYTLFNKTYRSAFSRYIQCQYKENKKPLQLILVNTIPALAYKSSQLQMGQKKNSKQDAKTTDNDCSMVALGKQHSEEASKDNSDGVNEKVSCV

Consider `COc1ccc2c(c1)c(-c1[nH]c(NC(C)=O)nc1C)cn2S(=O)(=O)c1cccc(F)c1`, for which, in data set [1], the solubility entry is on record as “Insoluble”. Also, the pKi in data set [2] and in data set [3] was under 5.00 each time.

Take `CCC(=O)Nc1nc(C)c(-c2cn(S(=O)(=O)c3cccc(F)c3)c3ccc(OC)cc23)[nH]1`: in data set [1], the solubility entry was “Insoluble”. In addition, the pKi in data set [2] and in data set [3] was under 5.00 in each case.

With `Fc1ccc2c(CCNCc3cccc(OCC(F)(F)C(F)F)c3)c[nH]c2c1` [IDALOPIRDINE], the microsomal CLint in data set [4] (microsomes) amounted to 99.3 µL/min/mg.

Take `CC(=O)Nc1nc(C)c(-c2cn(S(=O)(=O)c3cccc4ccccc34)c3ccccc23)[nH]1`: in data set [1], the solubility result was “Insoluble”.

With `COc1ccc2c(c1)c(-c1[nH]c3nccc[n+]3c1C)cn2S(=O)(=O)c1ccccc1.[Br-]`, the solubility entry in data set [1] is on record as “Soluble”. The negative-log Ki (pKi) in data set [2] and in data set [3] was under 5.00 throughout.

As for `COc1ccc2c(c1)c(-c1[nH]c(N)nc1C)cn2S(=O)(=O)c1cccc2ccccc12`, the pKi in data set [2] is 5.78; in data set [3], under 5.00.

With `Cl.Nc1ncc(-c2cccc3c2ccn3S(=O)(=O)c2ccccc2)[nH]1`, in data set [1], the solubility entry is reported as “Soluble”. Further, the pKi in data set [2] was 5.64.

As for `COc1ccc2c(c1)c(-c1nc(N)sc1C)cn2S(=O)(=O)c1cccc2ccccc12`, the solubility entry in data set [1] was “Insoluble”.

Turning to `COc1ccc2c(c1)c(-c1[nH]c(NC(C)=O)nc1C)cn2S(=O)(=O)c1ccccc1`, the solubility entry in data set [1] was “Insoluble”. Moreover, the pKi in data set [2] and in data set [3] was under 5.00 in each case.

With `CCC(=O)Nc1nc(C)c(-c2cn(S(=O)(=O)c3cccc4ccccc34)c3ccccc23)[nH]1`, the solubility entry in data set [1] is on record as “Insoluble”. In addition, in data set [2], the pKi is under 5.00.

Turning to `CCc1nc(NC(C)=O)[nH]c1-c1cn(S(=O)(=O)c2ccccc2)c2ccc(OC)cc12`, in data set [1], the solubility result was “Insoluble”. The pKi in data set [2] and in data set [3] was under 5.00 in each case.

Consider `COc1ccc2c(c1)c(-c1[nH]c(N)nc1C)cn2S(=O)(=O)c1cccc(F)c1.Cl`, for which the solubility entry in data set [1] is “Soluble”. Also, the pKi in data set [2] is 5.95; in data set [3], under 5.00.

`CCC(=O)Nc1nc(C)c(-c2cn(S(=O)(=O)c3cccc4ccccc34)c3ccc(OC)cc23)[nH]1`: in data set [1], the solubility result is reported as “Insoluble”.

Take `COc1ccc2c(c1)c(-c1[nH]c3cccc[n+]3c1C)cn2S(=O)(=O)c1ccccc1.[Br-]`: the solubility result in data set [1] is “Soluble”. For the same compound, in data set [2], the pKi was under 5.00.

Regarding `COc1ccc2c(c1)c(-c1[nH]c(NCc3ccccc3)nc1C)cn2S(=O)(=O)c1ccccc1`, the solubility result in data set [1] is reported as “Insoluble”. The Ki result in data set [3] is given as “Not Active”.

As to `CCc1nc(NC(C)=O)[nH]c1-c1cn(S(=O)(=O)c2ccccc2)c2ccccc12`, the solubility entry in data set [1] is on record as “Insoluble”. Moreover, the pKi in data set [2] was under 5.00.

Turning to `CCc1nc(N)[nH]c1-c1cn(S(=O)(=O)c2ccccc2)c2ccc(OC)cc12.Cl`, the solubility result in data set [1] was “Soluble”. The pKi in data set [2] was 6.18; in data set [3], under 5.00.

For `CC(=O)Nc1nc(C)c(-c2c(C)n(S(=O)(=O)c3ccccc3)c3ccccc23)[nH]1`, in data set [1], the solubility result is listed as “Insoluble”. Also, the pKi in data set [3] was under 5.00.

As for `COc1ccc2c(c1)c(-c1[nH]c(NC(C)=O)nc1C)cn2S(=O)(=O)c1cccc2ccccc12`, the solubility result in data set [1] is given as “Insoluble”. In addition, the pKi in data set [2] is under 5.00.

For `COc1ccc2c(c1)c(-c1[nH]c(N)nc1C)cn2S(=O)(=O)c1ccc2ccccc2c1.Cl`, in data set [1], the solubility result was “Soluble”. In data set [2], the negative-log Ki (pKi) was 5.98.

Turning to `O=S(=O)(c1ccccc1)c1cnc2c(N3CCNCC3)cccc2c1` [INTEPIRDINE], the microsomal CLint in data set [4] (liver microsomes) came to 6.6 µL/min/mg.

For `COc1ccc2c(c1)c(-c1nc(N)sc1C)cn2S(=O)(=O)c1ccc2ccccc2c1`, the solubility entry in data set [1] was “Insoluble”.

Turning to `CC(=O)Nc1ncc(-c2cn(S(=O)(=O)c3ccccc3)c3ccccc23)[nH]1`, the solubility entry in data set [1] is reported as “Insoluble”. Also, the pKi in data set [3] is under 5.00.

Consider `Cc1sc(N)nc1-c1cn(S(=O)(=O)c2cccc3ccccc23)c2ccccc12`, for which the solubility result in data set [1] was “Insoluble”. Moreover, the Ki entry in data set [2] and in data set [3] was “Not Active” in each case.

In the case of `COc1ccc2c(c1)c(-c1cnc(NC(C)=O)[nH]1)cn2S(=O)(=O)c1cccc(F)c1`, the solubility result in data set [1] is “Insoluble”. The pKi in data set [2] is under 5.00.

`CCc1nc(N)[nH]c1-c1cn(S(=O)(=O)c2ccccc2)c2ccccc12.Cl`: in data set [1], the solubility result is on record as “Soluble”. Also, in data set [2], the pKi is 6.97.

Consider `CCC(=O)Nc1nc(C)c(-c2cccc3c2ccn3S(=O)(=O)c2ccccc2)[nH]1`, for which the solubility result in data set [1] was “Insoluble”. The pKi in data set [2] and in data set [3] was under 5.00 in each case.

As for `COc1ccc2c(c1)c(-c1[nH]c(N)nc1C)cn2S(=O)(=O)c1ccccc1.Cl`, in data set [1], the solubility entry is “Soluble”. In addition, the pKi in data set [2] was 6.17; in data set [3], under 5.00.

As to `CC(=O)N1CCCn2c1nc(C)c2-c1cn(S(=O)(=O)c2ccccc2)c2ccccc12`, the solubility entry in data set [1] is “Insoluble”. Further, the pKi in data set [2] and in data set [3] was under 5.00 each time.

Turning to `Cc1sc(N)nc1-c1cn(S(=O)(=O)c2ccccc2)c2ccccc12`, the solubility entry in data set [1] is given as “Insoluble”. Further, in data set [3], the Ki entry is on record as “Not Active”.

Turning to `CCC(=O)Nc1nc(C)c(-c2ccc3ccn(S(=O)(=O)c4ccccc4)c3c2)[nH]1`, the solubility result in data set [1] is listed as “Insoluble”. The pKi in data set [2] was 5.13.

Regarding `CC(=O)N1CCn2c1nc(C)c2-c1cn(S(=O)(=O)c2ccccc2)c2ccccc12`, in data set [1], the solubility entry is given as “Insoluble”. Moreover, the pKi in data set [2] and in data set [3] was under 5.00 in each case.

As for `Cl.Nc1ncc(-c2cn(S(=O)(=O)c3ccccc3)c3ccccc23)[nH]1`, in data set [1], the solubility entry was “Soluble”. Further, the pKi in data set [2] was 6.05; in data set [3] it was 6.90.

Turning to `COc1ccc2c(c1)c(-c1[nH]c(NC(C)=O)nc1C)cn2S(=O)(=O)c1ccc2ccccc2c1`, the solubility result in data set [1] is given as “Insoluble”. Also, the pKi in data set [2] is under 5.00.

For the compound `COc1ccc2c(c1)c(-c1cnc(N)[nH]1)cn2S(=O)(=O)c1cccc(F)c1.Cl`, in data set [1], the solubility result was “Soluble”.

`CCC(=O)Nc1nc(C)c(-c2cn(S(=O)(=O)c3ccc4ccccc4c3)c3ccc(OC)cc23)[nH]1`: the solubility entry in data set [1] was “Insoluble”. Also, the pKi in data set [2] was under 5.00.

As for `CCC(=O)Nc1nc(CC)c(-c2cn(S(=O)(=O)c3ccccc3)c3ccc(OC)cc23)[nH]1`, in data set [1], the solubility entry is recorded as “Insoluble”.

On to `COc1ccc2c(c1)c(-c1nc(N)sc1C)cn2S(=O)(=O)c1ccccc1`, for which the solubility result in data set [1] is reported as “Insoluble”. The pKi in data set [2] is 5.61.

Consider `COc1ccc2c(c1)c(-c1cnc(NC(C)=O)[nH]1)cn2S(=O)(=O)c1ccccc1`, for which the solubility entry in data set [1] is recorded as “Insoluble”. For the same compound, the pKi in data set [3] was under 5.00.
